# LANA DNA inh – KSHV C-LANA DNA binding inhibition; MBP-C-LANA/FAM-LBS DNA binding, fluorescence polarization; inhibition, % at 9 µM; actives 0.078% (n = 340,000);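 active = highest replicate inhibition at or above 60% at 9 µM, even if other replicates fall short; inactive = all replicates below 60% inhibition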
# Cardiac RTF inh – cardiac RTF calcium desensitization; P19429+P45379; IANBD-labeled cardiac RTF, Ca2+ fluorescence; inhibition, % at 7.15 µM; actives 0.12% (n = 340,000); AID 493244;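 active = inhibition above the mean inhibition of all tested compounds plus 3 SD, cut at about 17% in these data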;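 note: assay run at fixed EC70 calcium of 1.6 mM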
# Tn6 DDE FP – disrupts Tn6 cyclic peptide binding to fibrin D-Dimer-E complex | Fibrin DD(E) TRITC-Tn6 fluorescence polarization displacement | P02675 | actives 0.21% (n = 370,000) | inhibition, % at 8.3 µM;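 active = inhibition above a per-campaign cutoff: mean of compounds within control limits plus 3 SD, cut at about 15% in these data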
# Target sequence (P02675 whole entry, looked up): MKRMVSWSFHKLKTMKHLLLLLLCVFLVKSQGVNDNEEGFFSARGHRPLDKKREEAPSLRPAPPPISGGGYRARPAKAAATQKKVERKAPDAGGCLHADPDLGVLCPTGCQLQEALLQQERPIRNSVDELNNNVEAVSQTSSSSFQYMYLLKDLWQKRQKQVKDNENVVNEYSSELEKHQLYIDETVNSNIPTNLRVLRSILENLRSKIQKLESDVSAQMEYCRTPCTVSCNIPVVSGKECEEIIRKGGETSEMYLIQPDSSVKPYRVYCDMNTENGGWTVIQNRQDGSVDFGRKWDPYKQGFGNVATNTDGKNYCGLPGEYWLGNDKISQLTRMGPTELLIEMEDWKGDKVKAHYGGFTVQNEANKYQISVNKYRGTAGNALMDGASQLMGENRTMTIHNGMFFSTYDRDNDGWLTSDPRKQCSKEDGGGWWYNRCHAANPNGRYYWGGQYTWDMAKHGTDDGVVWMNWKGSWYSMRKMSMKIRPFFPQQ
# Tn7 DDE FP – DD(E)-Tn7 binding inhibition, primary FP screen; inhibition, % at 8.3 µM; actives 0.13% (n = 370,000); FP displacement of FITC-Tn7 peptide from fibrin DD(E); 0% = median of compound wells per plate; P02675;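 active = inhibition above the mean of compounds falling within the control limits plus 3 SD of them, cut at about 14% in these data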
#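 Also added: labelled Tn7 tracer, 0.1 µM; Assay system: human fibrin DD(E) protein; Amount: 2 µM fibrin DD(E); Schedule: 10 min compound pre-incubation, 3 h probe incubation at room temperature; Repeats: one replicate per compound; Read-out basis: percent inhibition; Measured by: fluorescence polarization of the labelled Tn7 tracer.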
# cardiac RTF act – cardiac RTF calcium sensitization | P19429+P45379 | IANBD-labeled TnC RTF fluorescence at EC20 calcium; 0% EC20 calcium, 100% full calcium | activation, % at 7.2 µM | actives 0.24% (n = 340,000);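 active = activation above the mean over all tested compounds plus 3 SD, cut at about 30% in these data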;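 note: rise in fluorescence read as greater calcium sensitivity of cardiac thin filaments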
# Keap1-Nrf2 PPI – Keap1-Nrf2 (human) interaction inhibition. Keap1 Kelch-Nrf2 peptide fluorescence polarization, 1536-well. inhibition, % at 9.4 µM. actives 0.15% (n = 340,000). AID 504523; in the data active = inhibition above about 12%;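 note: human Keap1 Kelch domain with fluorescein labeled Nrf2 9mer peptide probe; higher means more block of Keap1 binding to Nrf2 peptide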
# Tn7 DDE conf – DD(E)-Tn7 binding inhibition, FP confirmation. inhibition, % at 8.3 µM. shares compounds with Tn7 DDE FP. actives 5% (n = 460). FP displacement of TRITC-Tn7 peptide from DD(E); 0% set at plate's compound-well median;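 active = inhibition above the campaign cutoff, the mean of compounds within control limits plus 3 SD, cut at about 14% in these data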;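 note: displacers lower polarization since freed probe rises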
# Tn7 DDE ctr – DD(E)-Tn7 binding inhibition, counter-screen | shares compounds with Tn7 DDE FP | fibrin DD(E), TRITC-Tn7 probe displacement, fluorescence polarization | inhibition, % at 8.3 µM | actives 3% (n = 460) | AID 720633;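 active = inhibition above the cutoff, the mean of compounds lying between the control bounds plus 3 SD of those compounds, cut at about 17% in these data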
# Numbers stand for hits; 0 = inactive; - = not tested or not shown. In the library only some 0.73% were active in any assay of this set; here they are far more common.
SMILES,LANA DNA inh,Cardiac RTF inh,Tn6 DDE FP,Tn7 DDE FP,cardiac RTF act,Keap1-Nrf2 PPI,Tn7 DDE conf,Tn7 DDE ctr
COC(=O)C1CN(Cc2ccc(F)cc2)CCS(=O)(=O)N1Cc1ccc(OC)cc1 (centres undefined),-,-,0,0,-,-,-,-
COc1ccc(N2CCN(C(=O)C3CCN(S(=O)(=O)c4ccccc4)CC3)CC2)cc1,0,0,0,0,0,0,-,-
O=C1C=CC(O)(c2cc(=O)c3c(O)cc(O)cc3o2)C=C1,0,0,0,14.5,0,0,0,0
C=CCN1C(=O)C(Cc2ccccc2)S/C1=N/N=C/c1cccs1 (centres undefined),0,0,0,13.9,0,0,0,0
C#CCCC(=O)Nc1sc2c(c1-c1nc3ccccc3s1)CCN(C(C)C)C2,-,-,0,16.2,-,-,14.0,0
COC(=O)[C@]12C[C@H](CC(=O)NCc3ccc(C)o3)C(=O)N(Cc3ccccc3)C1=C[C@H](C(C)C)O[C@@H]2C1CC1,-,-,0,0,-,-,-,-
C#CCn1cc(/C=N/NC(=O)c2cc3ccccc3o2)c2ccccc21,0,0,0,18,0,0,14,0
CCOC(=O)C1CCN(CC(=O)N2CCc3ccccc32)CC1,0,0,0,13.8,0,0,0,0
CSc1ccc(C2C(C(=O)c3ccco3)=C(O)C(=O)N2c2nnc(SC)s2)cc1 (centres undefined),0,0,0,25.8,0,0,0,0
CC(C)C[C@H]1CN=C(N(C)C)N1CCCCc1ccccc1,0,0,0,0,0,0,-,-
CCCCCCCCN1C(=O)[C@H](CC(=O)N2CCOCC2)C[C@@]2(C(=O)OCC)CCCC=C12,-,-,0,0,-,-,-,-
COc1ccc(CNS(=O)(=O)CC2NCCc3ccccc32)cc1 (centres undefined),-,-,0,0,-,-,-,-
O=C(O)CCCN1C(=O)/C(=C\c2ccccc2OCc2ccccc2)SC1=S,0,0,0,0,0,0,-,-
CC1CCN(C(=O)COC(=O)CCc2c[nH]c3ccccc23)CC1,0,0,0,0,0,0,-,-
O=C(NCCNS(=O)(=O)c1ccccc1)N1CCOCC1,0,0,0,15,0,0,0,0
COC(=O)C[C@H]1C=C[C@H](NC(=O)c2cccc(F)c2)[C@@H](CO)O1,-,-,0,0,-,-,-,-
O=C(CSc1nnc(NC(=O)C2CC(=O)N(c3ccc(F)cc3)C2)s1)NC1CCCC1 (centres undefined),0,0,0,14,0,0,0,0
O=C(NNC(=O)c1cc(-c2ccccc2)nc2ccccc12)c1csc(N2CCOCC2)n1,0,0,0,15,0,0,0,0
Cc1ccc(NC(=O)c2ccc(NCCCN3CCC(C)CC3)c([N+](=O)[O-])c2)cc1F,0,0,0,15,0,0,0,0
C[C@H]1CN=C(N(C)C)N1CCCCc1ccccc1,0,0,0,16,0,0,0,0
CCOC(=O)N1CCN(C(=O)C[C@H]2C[C@@]3(C(=O)OC)C(=C[C@H](C(C)(C)C)O[C@@H]3C)N(Cc3ccco3)C2=O)CC1,-,-,0,0,-,-,-,-
CN1C(=O)C[C@@](C#N)(C(=O)NCc2ccc3c(c2)OCO3)[C@H]1c1ccccc1,-,-,0,0,-,-,-,-
Cc1cc(C(F)F)n2ncc(C(=O)NCc3ccccc3C(F)(F)F)c2n1,0,0,0,14.3,0,0,0,0
Cc1ccc(-c2csc3nc4ccc(C(=O)NCCO)cc4c(=O)n23)cc1,0,0,0,0,0,0,-,-
COc1ccccc1NC(=O)c1cc(S(=O)(=O)N2CCCC2)cn1C,0,0,0,15.1,0,0,0,0
SMILES,LANA DNA inh,Cardiac RTF inh,Tn6 DDE FP,Tn7 DDE FP,cardiac RTF act,Keap1-Nrf2 PPI,Tn7 DDE conf,Tn7 DDE ctr
COc1cc([N+](=O)[O-])ccc1NC(=S)NNC(=O)CCC(=O)Nc1ccccc1Cl,0,0,0,14.6,0,0,0,0
CC(C)(C)C(=O)/C=c1\[nH]c(=O)/c(=C\c2ccc(F)cc2)s1,0,0,0,0,0,0,-,-
Cc1nnc(N2C(=O)C(O)=C(C(=O)c3ccco3)C2c2ccc(F)cc2)s1 (centres undefined),0,0,0,0,0,0,-,-
CC(C)Oc1cccc(-c2csc(N3CCC(C(N)=O)CC3)n2)c1,-,-,0,0,-,-,-,-
CCCCCC[C@@H](CC)CN(C(=O)Oc1ccccc1)c1ccccc1,-,-,0,15,-,-,0,0
Cc1cccn2c(=O)c(/C=C(\C#N)C(=O)NCc3ccccc3)c(N3CCC(C(N)=O)CC3)nc12,0,0,0,16,0,0,0,0
CC(C)C[C@@H](CNCC(=O)[C@H](Cc1ccccc1)NC(=O)c1[nH]cnc1C(=O)N[C@H](CN)CC(C)C)NC(=O)c1nc[nH]c1C(=O)N[C@@H](CC(=O)O)C(=O)O,0,0,0,0,0,0,-,-
COc1cc2ncnc(NCc3ccc(C)cc3)c2cc1OC,0,0,0,14,0,0,0,0
C[C@@H]1OC(C2CCCCC2)N(C)[C@H]2C[C@H]3c4[nH]c5cccc(-c6cccc(F)c6)c5c4CCN3C(=O)[C@@H]12 (some centres undefined),-,-,0,0,-,-,-,-
O=C(NCc1ccc(Cl)cc1)c1ccc(Cn2cc(C(F)(F)F)ccc2=O)cc1,0,0,0,49,0,0,27,0
Nc1c(C=C2C=CC(=O)C=C2)c(=O)nc2sc(CC(=O)N3CCCCC3)nn12,0,0,0,0,0,0,-,-
CCOC(=O)c1sc2nc3n(c(=O)c2c1C)CCC3,0,0,0,15,0,0,0,0
CCOC(=O)C1=CCN(S(=O)(=O)c2cccc(Cl)c2)C1c1cccc(Cl)c1 (centres undefined),-,-,0,15.6,-,-,0,0
CCCCN1CN2Cc3ccccc3C2CS1(=O)=O (centres undefined),-,-,0,0,-,-,-,-
Cn1c(CC(=O)Nc2ccccc2Cl)nnc1SCC(=O)Nc1nncs1,0,0,0,14.1,0,0,0,0
CC(C)(C)NC(=O)NC(=O)COC(=O)c1ccc(OC(F)(F)F)cc1,0,0,0,14,0,0,0,0
C/C(=N/NC(=O)CN1CCN(Cc2ccccc2Cl)CC1)c1cccc(O)c1,-,-,0,0,-,-,-,-
COC(=O)C1=C(C)N(Cc2ccc(C(F)(F)F)cc2)C(=NCc2ccc(C(F)(F)F)cc2)NC1c1ccccc1C(F)(F)F (centres undefined),-,-,0,0,-,-,-,-
Cc1cc(NC(=O)COC(=O)c2ccc(OC(F)(F)F)cc2)no1,0,0,0,16,0,0,0,0
COc1ccc(C=Cc2ccc3ccccc3n2)c(OC)c1,-,-,0,26.7,-,-,0,0
Cc1cc2ccccc2n1CCNC(=O)C1CCCC1,0,0,0,0,0,0,-,-

# From PubChem
